This is an account of results in ChEMBL document CHEMBL4219243, “Characterization of Protease-Activated Receptor (PAR) ligands: Parmodulins are reversible allosteric inhibitors of PAR1-driven calcium mobilization in endothelial cells” (Bioorg Med Chem, 2018).

The source made the active and inactive calls. The calls are words filed in the database; no cut-off is given here.

Experiment [1] addresses T1, Proteinase-activated receptor 1 (Homo sapiens) (UniProt P25116).
T1 sequence (whole entry): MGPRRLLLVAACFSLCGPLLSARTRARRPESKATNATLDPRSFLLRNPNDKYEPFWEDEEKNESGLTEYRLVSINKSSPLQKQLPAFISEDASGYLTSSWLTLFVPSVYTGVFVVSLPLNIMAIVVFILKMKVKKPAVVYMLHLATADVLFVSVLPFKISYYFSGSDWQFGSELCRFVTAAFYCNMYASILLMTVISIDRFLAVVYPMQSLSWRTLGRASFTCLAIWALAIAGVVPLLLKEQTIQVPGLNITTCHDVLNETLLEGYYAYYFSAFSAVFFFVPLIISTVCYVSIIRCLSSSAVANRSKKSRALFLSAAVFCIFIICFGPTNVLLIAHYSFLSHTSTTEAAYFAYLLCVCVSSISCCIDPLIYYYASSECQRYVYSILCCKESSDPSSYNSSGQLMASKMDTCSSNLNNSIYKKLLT
Put plainly: Antagonist activity at PAR1 in human EAhy926 cells assessed as inhibition of TFLLRN-NH2-induced intracellular calcium mobilization at 10 uM pretreated for 15 mins followed by TFLLRN-NH2 addition measured at 5 secs interval for 250 secs by Fluo-4/AM dye based fluorescence assay. Type of experiment: functional, cell-based. (A change in cytosolic calcium serves as a functional read-out for many receptors and channels.)

Experiment [2] has as its target T1, Proteinase-activated receptor 1 (Homo sapiens). As to conditions: 0.316 uM.
Experiment [3] addresses Proteinase-activated receptor 2 (Homo sapiens) (UniProt P55085). It counts as functional, cell-based. Particulars: 0.316 uM.
The target in experiment [4] is T1, Proteinase-activated receptor 1 (Homo sapiens). Put plainly: (§1) Antagonist activity at PAR1 in human EAhy926 cells assessed as inhibition of TFLLRN-NH2-induced intracellular calcium mobilization pretreated for 15 mins followed by TFLLRN-NH2 addition measured at 5 secs interval for 250 secs by Fluo-4/AM dye based fluorescence assay. Type of experiment: functional, cell-based. Further details: concentration or dose not given beside the values. In outline:
(§2)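 EA.hy926 cells were used at passage 2–11, seeded at 25,000/well and grown 40–48 h at 37 °C to >80% confluence. Cells were loaded with Fluo-4/AM (2 μM) in HBSS-HEPES containing 2.5 mM probenecid, pH 7.4, for 40–50 min, then washed twice. Antagonist in 10% DMSO vehicle was added for 15 min at 37 °C before agonist. Agonist was 5 μM TFLLRN-NH₂; ex 485/em 525 nm.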

Experiment [5] has as its target T2, Proteinase-activated receptor 1 (Homo sapiens, UniProt P25116).
T2 sequence (P25116 whole entry): T1 sequence (whole entry)
The experiment is described as §1. Type of experiment: functional, cell-based. In outline: as §2

Experiment [6] has as its target T3, Proteinase-activated receptor 2 (Homo sapiens, UniProt P55085).
T3 sequence (P55085 whole entry): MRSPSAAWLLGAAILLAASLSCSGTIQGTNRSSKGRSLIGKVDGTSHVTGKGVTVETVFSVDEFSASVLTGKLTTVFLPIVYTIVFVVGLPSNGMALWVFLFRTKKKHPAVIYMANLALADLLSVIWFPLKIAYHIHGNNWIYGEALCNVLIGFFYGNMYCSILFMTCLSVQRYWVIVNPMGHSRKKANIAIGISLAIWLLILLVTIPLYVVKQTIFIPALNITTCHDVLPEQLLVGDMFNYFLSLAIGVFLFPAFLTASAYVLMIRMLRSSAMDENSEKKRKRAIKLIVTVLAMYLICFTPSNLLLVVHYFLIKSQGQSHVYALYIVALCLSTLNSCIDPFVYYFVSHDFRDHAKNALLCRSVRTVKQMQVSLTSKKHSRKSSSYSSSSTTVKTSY
Put plainly: Antagonist activity at PAR2 in human EAhy926 cells assessed as inhibition of SLIGKV-NH2-induced intracellular calcium mobilization pretreated for 15 mins followed by SLIGKV-NH2 addition measured at 5 secs interval for 250 secs by Fluo-4/AM dye based fluorescence assay. Type of experiment: functional, cell-based. In outline: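 EA.hy926 monolayers (25,000 cells/well, 40–48 h) were loaded with 2 µM Fluo-4/AM for 40–50 min at 37 °C in HBSS-HEPES with 2.5 mM probenecid, pH 7.4. Antagonist in 10% DMSO vehicle was added for 15 min at 37 °C, then SLIGKV-NH2 (5 µM for curves, 3.16 µM for selectivity). Read at ex485/em525, 20 basal scans. Peak RFU/basal was normalised to a same-column vehicle well; curves from ≥3 repeats fitted by 4-parameter regression.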

The target in experiment [7] is Proteinase-activated receptor 2 (Homo sapiens) (UniProt P55085). Put plainly: Antagonist activity at PAR2 in human EAhy926 cells assessed as inhibition of SLIGKV-NH2-induced intracellular calcium mobilization at 10 uM pretreated for 15 mins followed by SLIGKV-NH2 addition measured at 5 secs interval for 250 secs by Fluo-4/AM dye based fluorescence assay. It counts as functional, cell-based. In short, it runs like this: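 EA.hy926 monolayers were Fluo-4/AM-loaded (2 μM, with 2.5 mM probenecid in HBSS-HEPES) and pretreated 15 min at 37 °C with 10 μM antagonist in 10% DMSO vehicle. They were then stimulated with 3.16 μM SLIGKV-NH₂. Fluorescence (485/525 nm) was read every 5 s. The peak rise over basal, divided by basal, was normalized to the vehicle well.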

The target in experiment [8] is T1, Proteinase-activated receptor 1 (Homo sapiens). Put plainly: Negative allosteric modulation of PAR1 in human EAhy926 cells assessed as inhibition of TFLLRN-NH2-induced intracellular calcium mobilization at 10 uM pretreated for 20 to 30 mins followed by compound washout and subsequent incubation for 10 mins prior to TFLLRN-NH2 addition measured at 5 secs interval for 250 secs by Fluo-4/AM dye based fluorescence assay. Type of experiment: functional, cell-based. In outline: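 EA.hy926 cells grown 40–48 h to confluence, loaded with Fluo-4/AM in HBSS-HEPES with 2.5 mM probenecid for 40–50 min at 37 °C, washed. Antagonist or vehicle (10% DMSO) added for 20–30 min, then washed twice with buffer, 10 min at 37 °C each. TFLLRN-NH2 (5 μM) added; emission 525 nm (ex 485) read against basal.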

Experiment [9] has the same target. It counts as functional, cell-based. As to conditions: 0.316 uM.

The inhibition is how much of the control response was suppressed. As to `Clc1ccc(Cn2c(Cc3ccccc3)nc3ccccc32)cc1`, the inhibition result in [1] is “inactive”.

Take `CCOC(=O)N[C@@H]1CC[C@@H]2[C@@H](C1)C[C@H]1C(=O)O[C@H](C)[C@H]1[C@H]2/C=C/c1ccc(-c2cccc(F)c2)cn1`: the inhibition result in experiment [2] and in experiment [3] was “inactive” each time.

As to `CCCC(=O)Nc1cccc(NC(=O)c2ccccc2N=[N+]=[N-])c1`, in experiment [4], the inhibition amounted to 77%. The IC50 in [5] (read-out: IC50) was 94 µM.

Turning to `CC[C@H](C)[C@H](NC(=O)[C@H](CC1CCCCC1)NC(=O)c1ccno1)C(=O)NCc1ccccc1OC`, the IC50 in [6] is 1.7 µM. In addition, in experiment [1], the inhibition entry was “inactive”.

As for `C#CCCC(=O)NCC[C@H](NC(=O)[C@H](Cc1ccc(F)c(F)c1)NC(=O)Nc1ccc2c(CN3CCCC3)nn(Cc3c(Cl)cccc3Cl)c2c1)C(=O)NCc1ccccc1`, in [4], the inhibition stood at 76%. Moreover, the IC50 in experiment [5] (read-out: pIC50 (converted)) is 0.316 µM.

As to `CCCCNc1cccc(NC(=O)c2ccccc2Br)c1`, the IC50 in experiment [5] (read-out: IC50) was 0.97 µM. For the same molecule, the inhibition result in [7] was “inactive”. Besides, the inhibition result in experiment [8] is “Active”.

As to `CCOc1cc2c(c(F)c1OCC)C(=N)N(CC(=O)c1cc(N3CCOCC3)c(OC)c(C(C)(C)C)c1)C2` [ATOPAXAR], in [4], the inhibition came to 94%. Besides, in experiment [5] (read-out: IC50), the IC50 came to 0.033 µM. For the same molecule, in [3], the inhibition result was “inactive”.

For `CCCC(=O)Nc1cccc(NC(=O)c2ccccc2Br)c1`, the IC50 in experiment [5] (read-out: IC50) stood at 0.85 µM. For the same molecule, the inhibition result in experiment [7] was “inactive”. For the same molecule, the inhibition entry in experiment [8] was “Active”.

In the case of `CCCCC(=O)Nc1cccc(NC(=O)c2ccccc2Br)c1`, in experiment [4], the inhibition worked out at 49%.

For `CCC(=O)Nc1cccc(NC(=O)c2ccccc2Br)c1`, the inhibition in experiment [4] stood at 68%. Also, the IC50 in [5] (read-out: IC50) is 3.3 to 3.31 µM; in [5] (read-out: pIC50 (converted)) it was 3.16 µM.

For the molecule `C#CCCC(=O)Nc1cccc(NC(=O)c2ccccc2Br)c1`, the inhibition in experiment [4] is 79%. The IC50 in experiment [5] (read-out: IC50) is 81 µM; in experiment [5] (read-out: pIC50 (converted)), 100 µM.

Turning to `CC(C)CC(=O)Nc1cccc(NC(=O)c2ccccc2Br)c1`, in [4], the inhibition is 74%. For the same molecule, the IC50 in experiment [5] (read-out: IC50) worked out at 3.16 µM. Moreover, the inhibition entry in experiment [8] is “Active”.

Consider `NCC[C@H](NC(=O)[C@H](Cc1ccc(F)c(F)c1)NC(=O)Nc1ccc2c(CN3CCCC3)nn(Cc3c(Cl)cccc3Cl)c2c1)C(=O)NCc1ccccc1`, for which the IC50 in experiment [5] (read-out: IC50) was 0.02 µM. In [9], the inhibition result is “Active”. The inhibition entry in [3] is “inactive”.
